# Data: PMC3131463 (Journal of medicinal chemistry, 2011)
# “And” between values parts separate entries of the source, which are not always exact repeats. Equal entries are not always repeated.
# Key:
# [1] = test system: LPS-induced NO production in RAW 264 macrophage cells; assay: Suppression of LPS-induced NO production in RAW 264.7 macrophage cells; assay type: cell-based
# human whole blood = assay: Agonism / hemolysis in human whole blood; assay type: cell-based; conditions: up to 1 mM
# In short: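 Human whole blood from healthy consenting donors, anticoagulated with lepirudin (final 50 µg/mL), was added to tubes holding test compound or PBS with Ca2+/Mg2+. It was preincubated 5–10 min at 37 °C, then given E. coli 0111:B4 ultra-pure LPS (100 ng/mL) or endotoxin-free PBS and rotated 2 h at 37 °C. EDTA (final 10 mM) was added, and plasma TNF-α, IL-8 and IL-6 were measured by singleplex Bio-plex.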
# [2] = Metabolic stability in human liver S9 fractions; assay type: in vitro ADME
# In short: (§1)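 Test compound (1 µM, <0.25% DMSO) was incubated at 37 °C with pooled liver S9 protein (1 mg/mL) and 1 mM each of NADPH, UDPGA, PAPS and GSH. Cofactors were added to start reactions at 0, 10, 20, 30 and 60 min, with testosterone and 7-hydroxycoumarin (20 µM each) as positive controls. Depletion was followed by LC-MS/MS peak-area ratio to internal standard, without a standard curve. CLint = k/P.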
# PKC-γ = PKC-γ (Homo sapiens, UniProt P05129); assay: KinaseSeeker kinase profiling, PKC-γ; assay type: binding; conditions: read-out: inhibition of PKC-γ (most inhibited kinase)
# MDR1-MDCK monolayer = assay: MDR1-MDCK permeability assay; assay type: in vitro ADME; conditions: 5 µM, apical to basolateral and basolateral to apical
# CYP1A2 = biological target: T1, CYP1A2 (Homo sapiens, UniProt P05177); assay: CYP IC50 in human liver microsomes, CYP1A2; assay type: in vitro ADME
# T1 sequence (P05177 1-516): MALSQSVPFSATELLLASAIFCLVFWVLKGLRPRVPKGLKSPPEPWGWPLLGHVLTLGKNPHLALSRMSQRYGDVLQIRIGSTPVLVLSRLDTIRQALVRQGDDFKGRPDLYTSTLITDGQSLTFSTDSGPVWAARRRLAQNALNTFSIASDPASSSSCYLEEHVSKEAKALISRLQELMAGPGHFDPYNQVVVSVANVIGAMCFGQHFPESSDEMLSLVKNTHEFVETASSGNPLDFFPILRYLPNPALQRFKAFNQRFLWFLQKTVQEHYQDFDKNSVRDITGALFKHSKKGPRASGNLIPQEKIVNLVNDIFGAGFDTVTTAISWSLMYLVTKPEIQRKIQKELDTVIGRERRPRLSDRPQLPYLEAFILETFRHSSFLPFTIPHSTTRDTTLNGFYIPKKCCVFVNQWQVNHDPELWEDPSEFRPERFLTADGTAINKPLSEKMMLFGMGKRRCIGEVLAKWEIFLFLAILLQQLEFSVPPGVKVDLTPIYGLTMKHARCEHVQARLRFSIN
# In short: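 Test compound was run at eight concentrations (0–100 µM), with α-naphthoflavone as positive control. Protein was precipitated and acetaminophen formation measured by LC-MS/MS. IC50 came from a sigmoidal nonlinear regression fit.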
# [3] = Metabolic stability in human liver microsomes; assay type: in vitro ADME
# In short: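 Test compound (1 µM, <0.25% DMSO) was incubated at 37 °C with human liver microsomal protein (0.5 mg/mL). Cofactors were added to start reactions at 0, 10, 20, 30 and 60 min, with a 5 µM testosterone positive control. NADPH addition was confirmed by fluorimetry. Compound-to-internal-standard peak-area ratio was read by LC-MS/MS without a standard curve. CLint = elimination rate constant / protein concentration.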
# [4] = Metabolic stability in rat liver S9 fractions; assay type: in vitro ADME
# In short: as §1
# [5] = test system: AKT1, CAMK1, DDR2, GSK-3α, MAPK1, MET, PAK1, PDGFRB, PIM1, PKC-γ, PLK4, and SRC; assay: KinaseSeeker kinase profiling, panel of 12 kinases; assay type: binding; conditions: at respective RAW264.7 IC50 concentrations (1j 28 µM, 1s 16 µM)
# MARK1 = MARK1 (Homo sapiens, UniProt Q9P0L2); assay: KinaseSeeker kinase profiling, MARK1; assay type: binding; conditions: read-out: inhibition of MARK1 (most inhibited kinase)
# Chain of MARK1 (Q9P0L2 whole entry, species assumed): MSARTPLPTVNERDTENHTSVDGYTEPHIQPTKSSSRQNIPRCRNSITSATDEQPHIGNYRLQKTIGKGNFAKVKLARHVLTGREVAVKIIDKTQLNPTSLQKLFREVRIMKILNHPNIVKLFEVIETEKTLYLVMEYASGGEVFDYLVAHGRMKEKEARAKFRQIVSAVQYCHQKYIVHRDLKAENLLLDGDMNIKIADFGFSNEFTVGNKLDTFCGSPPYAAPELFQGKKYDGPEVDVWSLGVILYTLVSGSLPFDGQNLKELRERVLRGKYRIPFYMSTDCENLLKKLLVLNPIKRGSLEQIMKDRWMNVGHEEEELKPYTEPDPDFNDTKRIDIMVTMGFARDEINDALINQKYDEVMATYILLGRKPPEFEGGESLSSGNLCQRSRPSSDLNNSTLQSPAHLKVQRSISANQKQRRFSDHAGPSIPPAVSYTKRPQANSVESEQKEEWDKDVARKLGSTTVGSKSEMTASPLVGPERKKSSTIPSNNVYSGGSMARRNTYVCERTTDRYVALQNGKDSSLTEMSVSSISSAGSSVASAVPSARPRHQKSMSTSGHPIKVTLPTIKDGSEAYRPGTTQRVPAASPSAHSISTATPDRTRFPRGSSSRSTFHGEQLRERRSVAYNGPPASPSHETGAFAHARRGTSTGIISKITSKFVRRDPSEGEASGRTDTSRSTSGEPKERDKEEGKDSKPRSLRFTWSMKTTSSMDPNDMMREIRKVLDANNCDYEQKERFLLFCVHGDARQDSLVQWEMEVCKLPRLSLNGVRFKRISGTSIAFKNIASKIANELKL
activity retained by the majority of the kinases [5],maximal inhibition of any kinase of the panel [5] [%],Structure (SMILES),suppression of NO signaling (in words) [1],agonistic effects with respect to cytokine release or hemolysis (human whole blood),also measured
–,–,"Cc1nn(Cc2ccccc2)c(C)c1CN(C)CC(O)COc1ccccc1 (stereo not drawn) [1a, 1-(((1-benzyl-3,5-dimethyl-1H-pyrazol-4-yl)methyl)(methyl)amino)-3-phenoxypropan-2-ol]",ineffective at suppressing NO signaling,no agonistic effects,–
–,–,CCOc1ccc(OCC(O)CN(C)Cc2c(C)nn(Cc3ccccc3OC)c2C)cc1 (stereo not drawn) [1g],no detectable NO suppression,–,–
> 95%,≤ 27,"CCOc1ccc(OCC(O)CN(C)Cc2c(C)nn(Cc3ccccc3Cl)c2C)cc1 (stereo not drawn) [1j, 1-(((1-(2-chlorobenzyl)-3,5-dimethyl-1H-pyrazol-4-yl)methyl)(methyl)amino)-3-(4-ethoxyphenoxy)propan-2-ol]",–,no agonistic effects,microsomal CLint at 1 µM [2]: 300 µL/min/mg; inhibition at 28 µM (PKC-γ): 22.4%; brain-blood barrier permeability classification (MDR1-MDCK monolayer): high; IC50 (CYP1A2): > 100 µM; microsomal CLint [3]: > 700 µL/min/mg; microsomal CLint [4]: > 350 µL/min/mg
> 95% and 95%,≤ 27,Cc1nn(Cc2ccccc2Cl)c(C)c1CN(C)CC(O)COc1ccc(Cl)cc1 (stereo not drawn) [1s],–,–,inhibition at 16 µM (MARK1): 26.7%
